{"data": "Results of several laboratories", "effect on": "binding", "Tumor necrosis factor receptor superfamily member 9": "Tumor necrosis factor receptor superfamily member 9 (Homo sapiens, UniProt Q07011)", "MET": "Hepatocyte growth factor receptor (MET, Homo sapiens, UniProt P08581)", "note": "Protocols differ between the studies behind these lines."}
{"SMILES": "OC[C@H]1OC(O)[C@H](O)[C@@H](O)[C@@H]1O (stereo partly shown)", "target": "Hexokinase-4 (GCK, Homo sapiens, UniProt P35557)", "test": "stopped-flow", "Kd": "5000 µM"}
{"SMILES": "CC(C)C[C@H](NC(=O)[C@@H]1CCCN1C(=O)[C@H](Cc1ccccc1)NC(=O)[C@H](CCC(=O)O)NC(=O)[C@@H](N)CC(N)=O)C(=O)N[C@@H](CS)C(=O)N[C@@H](CO)C(=O)N[C@@H](CC(C)C)C(=O)N1CCC[C@H]1C(=O)N[C@@H](CCC(=O)O)C(=O)NCC(=O)O", "target": "Ubiquitin carboxyl-terminal hydrolase 7 (USP7, Homo sapiens, UniProt Q93009)", "test": "ITC", "conditions": "pH 8", "Kd": "118 µM"}
{"SMILES": "CCCC[C@@H]1NC(=O)[C@H](Cc2ccc(O)cc2)NC(=O)[C@@H]2CCCN2C(=O)[C@H](CC(=O)O)NC(=O)[C@H](C)NC(=O)[C@H](Cc2ccccc2)NC(=O)[C@@H]2CSCCC(=O)N3CN(CN(C3)C(=O)CCSC[C@@H](C(=O)N[C@@H](C)C(N)=O)NC1=O)C(=O)CCSC[C@H](NC(C)=O)C(=O)N[C@@H](CC(C)(C)C)C(=O)N1CCC[C@H]1C(=O)N[C@@H](CCC(=O)O)C(=O)N[C@H](CCCCNC(=O)CCc1cn(CCOCCOCCOCCOCCOCCC(=O)NCCCC[C@H]3NC(=O)[C@H](Cc4cccc5ccccc45)NC(=O)[C@@H]4CCCN4C(=O)[C@@H](NC(C)=O)CSCCC(=O)N4CN5CN(C4)C(=O)CCSC[C@H](NC3=O)C(=O)N[C@@H](CCSC)C(=O)N[C@@H](CCCCNC(=N)N)C(=O)N[C@@H](CC(=O)O)C(=O)N[C@@H](Cc3c[nH]c4ccccc34)C(=O)N[C@@H](CO)C(=O)N[C@@H]([C@@H](C)O)C(=O)N3CCC[C@H]3C(=O)N3C[C@H](O)C[C@H]3C(=O)N[C@@H](Cc3c[nH]c4ccccc34)C(=O)N[C@H](C(N)=O)CSCCC5=O)nn1)C(=O)N1CCC[C@H]1C(=O)N[C@@H](Cc1ccc(O)cc1)C(=O)N2", "target": "Tumor necrosis factor receptor superfamily member 9", "test": "SPR", "Kd": "0.0043 µM"}
{"SMILES": "C[C@@H](c1ccccc1)n1cc(-c2cc(F)cc(F)c2)c(=O)[nH]c1=O", "target": "MET", "Kd": "1 µM"}
{"SMILES": "CCCC[C@@H]1NC(=O)[C@H](Cc2ccc(O)cc2)NC(=O)[C@@H]2CCCN2C(=O)[C@H](CC(=O)O)NC(=O)[C@H](C)NC(=O)[C@H](Cc2ccccc2)NC(=O)[C@@H]2CSCCC(=O)N3CN(CN(C3)C(=O)CCSC[C@@H](C(=O)N[C@@H](C)C(N)=O)NC1=O)C(=O)CCSC[C@H](NC(=O)[C@H](C)NC(C)=O)C(=O)N[C@@H]([C@@H](C)CC)C(=O)N[C@@H](CCC(=O)O)C(=O)N[C@@H](CCC(=O)O)C(=O)N[C@H](CCCCNC(=O)CCc1cn(CCOCCOCCOCCOCCOCCC(=O)N[C@H]3CSCCC(=O)N4CN5CN(C4)C(=O)CCSC[C@H](NC(=O)[C@@H](CC(=O)O)NC(=O)[C@H](Cc4cccc6ccccc46)NC(=O)[C@@H]4CCCN4C3=O)C(=O)N[C@@H](CCSC)C(=O)N[C@@H](CCCCNC(=N)N)C(=O)N[C@@H](CC(=O)O)C(=O)N[C@@H](Cc3c[nH]c4ccccc34)C(=O)N[C@@H](CO)C(=O)N[C@@H]([C@@H](C)O)C(=O)N3CCC[C@H]3C(=O)N3C[C@H](O)C[C@H]3C(=O)N[C@@H](Cc3c[nH]c4ccccc34)C(=O)N[C@H](C(N)=O)CSCCC5=O)nn1)C(=O)N[C@@H](CCC(N)=O)C(=O)N[C@@H](Cc1ccc(O)cc1)C(=O)N2", "target": "Tumor necrosis factor receptor superfamily member 9", "test": "SPR", "Kd": "0.043 µM"}
{"SMILES": "CCCCC1(CCCCCCCCCCCCC(=O)O)OCC(C)(C)N1[O] (stereo not shown)", "target": "kcsA (Streptomyces lividans, UniProt P0A334)", "Kd": "0.1 to 1 µM"}
{"SMILES": "CC(c1ccccc1)n1cc(-c2c(F)ccc3cn[nH]c23)c(=O)[nH]c1=O (stereo not shown)", "target": "MET", "Kd": "0.398 µM"}
{"SMILES": "CCCN1CCc2cc(OC)cc3c2[C@H]1Cc1ccc(O)c(O)c1-3", "target": "D(2) dopamine receptor (Drd2, Rattus norvegicus, UniProt P61169)", "test": "radioligand", "conditions": "cell membranes", "Kd": "0.00221 µM"}
{"SMILES": "CCCC[C@@H]1NC(=O)[C@H](Cc2ccc(O)cc2)NC(=O)[C@@H]2CCCN2C(=O)[C@H](CC(=O)O)NC(=O)[C@H](C)NC(=O)[C@H](Cc2ccccc2)NC(=O)[C@@H]2CSCCC(=O)N3CN(CN(C3)C(=O)CCSCCC(=O)N[C@@H](CC(C)(C)C)C(=O)N3CCC[C@H]3C(=O)N[C@@H](CCC(=O)O)C(=O)N[C@H](CCCCNC(=O)CCc3cn(CCOCCOCCOCCOCCOCCC(=O)N[C@H]4CSCCC(=O)N5CN6CN(C5)C(=O)CCSC[C@H](NC(=O)[C@@H](CC(=O)O)NC(=O)[C@H](Cc5cccc7ccccc57)NC(=O)[C@@H]5CCCN5C4=O)C(=O)N[C@@H](CCSC)C(=O)N[C@@H](CCCCNC(=N)N)C(=O)N[C@@H](CC(=O)O)C(=O)N[C@@H](Cc4c[nH]c5ccccc45)C(=O)N[C@@H](CO)C(=O)N[C@@H]([C@@H](C)O)C(=O)N4CCC[C@H]4C(=O)N4C[C@H](O)C[C@H]4C(=O)N[C@@H](Cc4c[nH]c5ccccc45)C(=O)N[C@H](C(N)=O)CSCCC6=O)nn3)C(=O)N3CCC[C@H]3C(=O)N[C@@H](Cc3ccc(O)cc3)C(=O)N2)C(=O)CCSCCNC1=O", "target": "Tumor necrosis factor receptor superfamily member 9", "test": "SPR", "Kd": "0.049 µM"}
{"SMILES": "Cc1n[nH]c2c(-c3cn(C(C)c4ccccc4)c(=O)[nH]c3=O)cccc12 (stereo not shown)", "target": "MET", "Kd": "0.2 µM"}
